CHO parental Ca: ATP-evoked calcium signal inhibitors, parental CHO, primary screen, counter-screen for OX1R antagonist project, cell-based, fluorescence, Fluo-8 calcium dye; inhibition, % at 5.6 µM; AID 463079, 2010; 330,000 tested, 0.63% active; parental CHO-K1, ATP-induced calcium, Fluo-8 fluorescence;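 active means inhibition above that plate's mean sample inhibition plus 3 SD, cut at about 26% in these data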;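 further: 0% = ATP-challenged DMSO wells and 100% = DMSO wells without ATP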
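Test system: untransfected parental CHO cell line. Compound: one dose, 5.6 µM nominal. Detection: intracellular calcium via Fluo-8 no-wash fluorescent dye. Measure: % inhibition. Benchmarks: ATP-challenged DMSO wells low, unchallenged DMSO wells high.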
OX1R antag-1: OX1R (HCRTR1) antagonists, primary screen, fluorescence, CHO/OX1R cells, Fluo-8 calcium, orexin A | Orexin/Hypocretin receptor type 1 (Homo sapiens), O43613 | Fluo-8 calcium fluorescence | inhibition, % at 5 µM | 330,000 tested, 0.43% active;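 active means inhibition above its plate's threshold, mean inhibition of all tested compounds on the plate plus 3 SD, cut at about 37% in these data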;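 further: 0% = orexin A challenge wells and 100% = SB-334867-A antagonist wells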
TAAR1 antagonist: human TAAR1 antagonists, primary screen, Fluo-8 calcium fluorescence, CHO RD-HGA16 cells; AID 624466, 2012; inhibition, % at 3 µM; antagonist; Trace amine-associated receptor 1 (Homo sapiens), Q96RJ0; 360,000 tested, 1.5% active;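 active means inhibition above a per-plate cutoff, the mean inhibition of test compounds on that plate plus 3 SD, cut at about 49% in these data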;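 further: 0% = DMSO plus EC80 beta-PEA response and 100% = DMSO alone without agonist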
Target sequence (Q96RJ0 whole entry, looked up): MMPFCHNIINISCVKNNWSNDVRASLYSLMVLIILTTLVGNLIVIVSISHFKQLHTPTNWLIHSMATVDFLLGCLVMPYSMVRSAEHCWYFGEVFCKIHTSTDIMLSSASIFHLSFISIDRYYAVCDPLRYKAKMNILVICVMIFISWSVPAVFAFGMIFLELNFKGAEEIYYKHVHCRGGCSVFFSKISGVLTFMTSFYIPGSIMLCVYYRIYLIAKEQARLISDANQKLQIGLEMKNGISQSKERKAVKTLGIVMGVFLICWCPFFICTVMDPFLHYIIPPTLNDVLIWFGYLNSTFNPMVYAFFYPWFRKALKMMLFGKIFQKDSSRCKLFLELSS
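test system = CHO RD-HGA16 cells bearing hTAAR1 | replication = singlicate | controls = DMSO-only wells and EC80 β-PEA-stimulated wells | reagent = EC80 β-phenethylamine stimulus | read-out basis = percent inhibition of PEA-evoked calcium signal, max/basal emission ratio | schedule = seeding 17-24 h prior, 75-min 37 °C, 30-min RT dye loading | signal = kinetic Fluo-8 calcium fluorescence measurement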
TAAR1 ag: human TAAR1 agonists, primary screen, Fluo-8 calcium fluorescence, CHO RD-HGA16 cells | Trace amine-associated receptor 1 (Homo sapiens), Q96RJ0 | vehicle wells 0%, saturating PEA agonist 100% | activation, % at 3 µM | 360,000 tested, 0.99% active | AID 624467, 2012;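 active means activation above the mean activation of all test compounds in the run plus 3 SD, cut at about 38% in these data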
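Assay system – CHO-derived RD-HGA16 cells with stable Gα16 and human TAAR1 · Compound dosing – one-point dosing at 3 µM (nominal) · Incubation – 17-24 h seeding, 75 min 37 °C dye, 30 min RT · Measured by – kinetic Fluo-8 calcium fluorescence · Control set – DMSO vehicle as 0%, PEA at EC100 as 100% · Repeats – single well for each compound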
OX1R antag-2: antagonists of human orexin 1 receptor (OX1R); 330,000 tested, 1.8% active; inhibition, % at 6.6 µM; Orexin/Hypocretin receptor type 1 (Homo sapiens), O43613; AID 485270, 2010; OX1R-expressing cells, FRET antagonist read-out; in the data active means inhibition mostly above about 38%, no sharp cut-off; inactive means mostly below about 40%;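 further: 0% = agonist challenge alone and 100% = reference antagonist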
* = called active by the depositor; . = no result given. This is a sample that favours compounds with a hit; in the whole collection about 4% have one here.

SMILES | CHO parental Ca | OX1R antag-1 | TAAR1 antagonist | TAAR1 ag | OX1R antag-2
O=C(O)c1cccc(N2C(=O)c3cccc4cccc(c34)C2=O)c1 | . | . | -11 | 2 | .
CC(=O)c1ccc(Nc2nc(C(N)Cc3ccc(Cl)cc3)cs2)cc1 (stereo not given) | . | . | 7 | 50* | .
CCN(CC)c1ccc(-n2cc3c(=O)n(C)c(=O)n(C)c3c2)cc1 | -15 | 12 | -8 | 6 | 74*
COCCNc1ncnc2c1ncn2[C@H]1CN(Cc2ccc(Cl)cc2)C[C@@H](CO)O1 | . | . | -10 | 3 | .
Oc1ccc(Br)cc1C=Nc1ccc2c3c(cccc13)CC2 | 42* | 56* | 2 | 5 | 6
O=C(COC(=O)c1cc(=O)[nH]c2ccccc12)c1ccccc1 | -14 | -5 | -25 | 10 | 27
O=C1COc2ccc(C(=O)COC(=O)c3ccc(F)cc3Cl)cc2N1 | -2 | 3 | 57* | 12 | 4
O=C(NC(C(=O)c1ccccc1)c1ccccc1)c1ccccc1 (stereo not given) | . | . | 42 | 3 | .
COc1ccc(S(=O)(=O)N2CCCc3nc(C)c(C)cc32)cc1 | . | . | -5 | -1 | .
CC(C)(C)c1nnc(N/N=C/c2cc(Br)ccc2O)n(N)c1=O | -5 | 9 | 68* | 25 | 14
O=C1NC[C@H](c2ccccc2)OC(=O)[C@H](Cc2ccc(F)cc2)CC/C=C/C[C@H]1CC(=O)N(CCO)Cc1ccccc1 | -17 | 5 | 62* | 41* | 39
CCCCNc1c2c3c(cccc3n(C)c1=O)C(=O)c1ccccc1-2 | 77* | 91* | . | . | 12
COc1cc(C(=O)OC(C)C(=O)NC(=O)NC2CCCCC2)ccc1OC(F)F (stereo not given) | -26 | -50 | 5 | 20 | 0
CCCCCc1c(C)nc(Nc2ccccc2)[nH]c1=O | 14 | 28 | -1 | 38* | 34
COc1cccc(-c2cnc3c(NC(C)=O)cc(-c4ccccc4OC)cn23)c1 | . | . | 57* | 5 | .
O=C(NC(c1cccnc1)C(F)(F)F)c1cc(COc2ccc3c(c2)CCCC3)on1 (stereo not given) | 42* | 19 | -4 | 1 | 10
COc1ccc(OC)c(S(=O)(=O)N(C)CC(=O)N2CCc3ccccc3C2)c1 | -29 | -36 | 13 | 45* | 13
CC1CCN(C(=O)CNC(=O)CNS(=O)(=O)c2ccccc2)CC1 | -5 | 0 | -25 | 5 | 8
CN(Cc1cccc(F)c1)C(=O)C1CC(=O)N(Cc2ccco2)C1 (stereo not given) | . | . | 8 | 1 | .
O=C(c1cc(-c2ccccc2)nc2ccccc12)N1N=C(C(F)F)CC1(O)C(F)F (stereo not given) | -27 | -26 | 0 | 7 | 19
O=C(COC(=O)[C@@H]1CCCN1C(=O)c1cccs1)Nc1ccc(F)cc1[N+](=O)[O-] | -24 | -19 | -12 | 0 | 64*
COc1ccc(-n2c(=O)c3c4c(sc3n(CC(=O)NCC3CCCO3)c2=O)CN(C(C)=O)CC4)cc1OC (stereo not given) | . | . | -17 | 5 | .
N=C(N)c1ccc(O)cc1 | -6 | -2 | 9 | 7 | 11
O=C(N/C(=C/C=C/c1ccccc1)C(=O)N1CCOCC1)c1ccccc1Br | -22 | 1 | -16 | 0 | 9
COc1cc(N=c2c([N+](=O)[O-])nn(-c3ccc4c(c3)OCCO4)n2O)cc(OC)c1 | -14 | -10 | -18 | 2 | 13
Cc1ccc(C(=O)Nc2cccnc2)cc1Cl | -5 | -33 | 7 | 18 | -2
N=c1c(C(=O)NC2CCCC2)cc2c(=O)n3ccccc3nc2n1C1CCCC1 | -1 | -7 | -9 | -1 | 32
Cc1ccc(C)c(NC(=O)CCN2CCc3ccccc3C2)c1 | -24 | -1 | -19 | 4 | 26
O=C(Nc1ccc2[nH]c(=O)[nH]c2c1)c1c(F)c(F)c(F)c(F)c1F | 9 | -5 | 2 | 9 | 4
